One may read the IC50 as the midpoint of a concentration-inhibition curve.

Molecules are shown by their SMILES. Some results are limits rather than exact numbers.

We go through eleven compounds from ChEMBL document CHEMBL1765087, “Synthesis and evaluation of cardiac glycoside mimics as potential anticancer drugs” (Bioorg Med Chem, 2011).

The species named for one assay is Sus scrofa. Put plainly: Binding affinity to pig kidney Na+/K+-ATPase assessed as inorganic phosphate release after 2 hrs. In outline:
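Purified pig kidney Na⁺,K⁺-ATPase (specific activity 25–30 U/mg protein) preincubated 2 h with a range of inhibitor concentrations in 130 mM NaCl, 20 mM KCl, 4 mM MgCl₂, 30 mM histidine pH 7.4, 20 °C. 3 mM ATP added, 5 min reaction, released inorganic phosphate measured. Ouabain-insensitive activity (1 mM ouabain) subtracted. K_app from hyperbolic fit.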

In a further assay the test system is MCF7. Put plainly: Antiproliferative activity against human MCF7 cells assessed as cell viability treated for 48 hrs followed by compound washout measured after 72 hrs by fluorometric CellTiter-Blue reagent assay. In kind it is functional, cell-based. An outline of the steps: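 MCF-7 cells grown in DMEM Glutamax with 10% fetal calf serum, penicillin and streptomycin, 37 °C, 5% CO₂. Seeded 3000 cells/well in triplicate, cultured overnight, then given a dilution series of compound; equivalent DMSO dilution series used for normalization. 48 h exposure, then 72 h in fresh compound-free medium before viability read-out.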

`C[C@]12CC[C@H](SCCS[C@H]3CC[C@@]4(C)[C@H](CC[C@@H]5[C@@H]4CC[C@]4(C)[C@@H](C6=CC(=O)OC6)CC[C@]54O)C3)C[C@H]1CC[C@@H]1[C@@H]2CC[C@]2(C)[C@@H](C3=CC(=O)OC3)CC[C@]12O`: the Kapp in the assay filed under Sus scrofa is 9.9 µM. Moreover, the IC50 with MCF7 was 7000 nM.

As for `C[C@]12CC[C@H](SCCOCCOCCOCCS[C@H]3CC[C@@]4(C)[C@H](CC[C@@H]5[C@@H]4CC[C@]4(C)[C@@H](C6=CC(=O)OC6)CC[C@]54O)C3)C[C@H]1CC[C@@H]1[C@@H]2CC[C@]2(C)[C@@H](C3=CC(=O)OC3)CC[C@]12O`, the Kapp in the assay listed under Sus scrofa was > 53 µM. Also, in the assay with MCF7, the IC50 stood at 13000 nM.

As for `C[C@]12CC[C@H](SCCOCCOCCS[C@H]3CC[C@@]4(C)[C@H](CC[C@@H]5[C@@H]4CC[C@]4(C)[C@@H](C6=CC(=O)OC6)CC[C@]54O)C3)C[C@H]1CC[C@@H]1[C@@H]2CC[C@]2(C)[C@@H](C3=CC(=O)OC3)CC[C@]12O`, the Kapp in the assay listed under Sus scrofa worked out at 20.5 µM. Further, the IC50 with MCF7 stood at 6600 nM.

Regarding `C[C@H]1O[C@@H](O[C@H]2[C@@H](O)C[C@H](O[C@H]3[C@@H](O)C[C@H](O[C@H]4CC[C@@]5(C)[C@H](CC[C@@H]6[C@@H]5CC[C@]5(C)[C@@H](C7=CC(=O)OC7)CC[C@]65O)C4)O[C@@H]3C)O[C@@H]2C)C[C@H](O)[C@@H]1O` [DIGITOXIN], in the assay filed under Sus scrofa, the Kapp was determined as 0.99 µM. Further, in the assay on MCF7, the IC50 came to 20 nM.

For the compound `C[C@]12CC[C@H](SCCOCCO)C[C@H]1CC[C@@H]1[C@@H]2CC[C@]2(C)[C@@H](C3=CC(=O)OC3)CC[C@]12O`, the Kapp in the assay filed under Sus scrofa amounted to 0.73 µM. In addition, the IC50 in the assay on MCF7 is 400 nM.

`C[C@]12CC[C@H](O)C[C@H]1CC[C@@H]1[C@@H]2CC[C@]2(C)[C@@H](C3=CC(=O)OC3)CC[C@]12O` [DIGITOXIGENIN]: the Kapp in the assay filed under Sus scrofa amounted to 0.52 µM. In addition, the IC50 in the assay with MCF7 was found to be 600 nM.

As to `C[C@]12CC[C@H](S)C[C@H]1CC[C@@H]1[C@@H]2CC[C@]2(C)[C@@H](C3=CC(=O)OC3)CC[C@]12O`, the Kapp in the assay filed under Sus scrofa was found to be 0.42 µM. Besides, the IC50 in the assay on MCF7 was 500 nM.

`C[C@]12CC[C@H](SCCOCCS[C@H]3CC[C@@]4(C)[C@H](CC[C@@H]5[C@@H]4CC[C@]4(C)[C@@H](C6=CC(=O)OC6)CC[C@]54O)C3)C[C@H]1CC[C@@H]1[C@@H]2CC[C@]2(C)[C@@H](C3=CC(=O)OC3)CC[C@]12O`: the Kapp in the assay listed under Sus scrofa worked out at 17.2 µM. For the same compound, in the assay with MCF7, the IC50 was determined as 8600 nM.

With `C[C@]12CC[C@H](SCCOCCOCCO)C[C@H]1CC[C@@H]1[C@@H]2CC[C@]2(C)[C@@H](C3=CC(=O)OC3)CC[C@]12O`, the Kapp in the assay listed under Sus scrofa was determined as 1.27 µM. In the assay with MCF7, the IC50 amounted to 800 nM.

Regarding `C[C@]12CC[C@H](SCCO)C[C@H]1CC[C@@H]1[C@@H]2CC[C@]2(C)[C@@H](C3=CC(=O)OC3)CC[C@]12O`, the Kapp in the assay filed under Sus scrofa is 0.48 µM. The IC50 in the assay with MCF7 worked out at 200 nM.

Consider `C[C@]12CC[C@H](SCCOCCOCCOCCO)C[C@H]1CC[C@@H]1[C@@H]2CC[C@]2(C)[C@@H](C3=CC(=O)OC3)CC[C@]12O`, for which, in the assay listed under Sus scrofa, the Kapp came out at 2.1 µM. For the same compound, the IC50 with MCF7 was 1400 nM.
